According to ChEMBL document CHEMBL1811902, “Thermodynamic and biological evaluation of a thrombin binding aptamer modified with several unlocked nucleic acid (UNA) monomers and a 2'-C-piperazino-UNA monomer” (Bioorg Med Chem, 2011):

How the values were obtained:
Prothrombin = Prothrombin (Homo sapiens, UniProt P00734); assay: Binding affinity to thrombin at 37 degC by isothermal titration calorimetry
In short: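 ITC at 37 °C. One 0.2 µL pre-injection, discarded, then 19 × 2 µL injections. Heat of dilution from aptamer-into-buffer injections subtracted.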

Plasma [1] = assay: Anticoagulant activity in human plasma assessed as time required for clot formation in presence of compound minus time required for clot formation in absence of compound at 0.33 mM at 37 degC; format: functional
In short: (§1)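 Pooled citrate plasma from four healthy donors. Thrombin reagent pre-incubated with aptamer at 0.33 mM for 5 min, then mixed with an equal volume of plasma. Clotting time (thrombin time, seconds) read at 37 °C on an automated coagulation analyser. Antithrombin effect taken as the extra clotting time over a water-added reference.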

Plasma [2] = assay: Anticoagulant activity in human plasma assessed as time required for clot formation at 0.33 mM at 37 degC; format: functional; in short: as §1
[3] = Thermodynamic stability in pH 7.0 buffer containing 100 mM Kcl, 10 mM sodium cacodylate; format: physicochemical
In short: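 UV melting at 295 nm over 5–95 °C at 0.2 °C/min. Samples annealed 5 min at 80 °C, then slowly cooled. Nine strand concentrations spanning 10^-5–10^-6 M, set from absorbance above 80 °C. Heating and cooling profiles recorded. Thermodynamic parameters from non-linear fitting of melting curves with a unimolecular transition model.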

Row | SMILES | Kd (Prothrombin) [nM] | Tm [3] [°C] | Time (Plasma [1]) [s] | Time (Plasma [2]) [s]
1 | Cc1cn([C@H]2C[C@H](OP(N)(=O)OC[C@@H]3C[C@@H](OP(N)(=O)OC[C@H]4O[C@@H](n5cnc6c(=O)[nH]c(N)nc65)C[C@@H]4OP(N)(=O)OC[C@H]4O[C@@H](n5ccc(=O)[nH]c5=O)[C@H](O)[C@@H]4OP(N)(=O)OC[C@H]4O[C@@H](n5cnc6c(=O)[nH]c(N)nc65)[C@H](O)[C@@H]4OP(N)(=O)OC[C@H]4O[C@@H](n5ccc(=O)[nH]c5=O)[C@H](O)[C@@H]4OP(N)(=O)OC[C@H]4O[C@@H](n5cnc6c(=O)[nH]c(N)nc65)C[C@@H]4OP(N)(=O)OC[C@H]4O[C@@H](n5cnc6c(=O)[nH]c(N)nc65)C[C@@H]4OP(N)(=O)OC[C@H]4O[C@@H](n5ccc(=O)[nH]c5=O)[C@H](O)[C@@H]4OP(N)(=O)OC[C@H]4O[C@@H](n5cc(C)c(=O)[nH]c5=O)C[C@@H]4OP(N)(=O)OC[C@H]4O[C@@H](n5cnc6c(=O)[nH]c(N)nc65)C[C@@H]4OP(N)(=O)OC[C@H]4O[C@@H](n5cnc6c(=O)[nH]c(N)nc65)C[C@@H]4O)[C@H](n4cnc5c(=O)[nH]c(N)nc54)O3)[C@@H](COP(N)(=O)O[C@H]3[C@@H](O)[C@H](n4ccc(=O)[nH]c4=O)O[C@@H]3COP(N)(=O)O[C@H]3C[C@H](n4cnc5c(=O)[nH]c(N)nc54)O[C@@H]3COP(N)(=O)O[C@H]3C[C@H](n4cnc5c(=O)[nH]c(N)nc54)O[C@@H]3COC(=O)CCCC[C@@H]3SC[C@@H]4NC(=O)N[C@@H]43)O2)c(=O)[nH]c1=O (stereo partly drawn) | – | 29.7 | 0 | 19
2 | Cc1cn([C@H]2C[C@H](OP(N)(=O)OC[C@@H]3C[C@@H](OP(N)(=O)OC[C@H]4O[C@@H](n5cnc6c(=O)[nH]c(N)nc65)C[C@@H]4OP(N)(=O)OC[C@H](COP(N)(=O)OC[C@H]4O[C@@H](n5cnc6c(=O)[nH]c(N)nc65)C[C@@H]4OP(N)(=O)OC[C@H]4O[C@@H](n5cc(C)c(=O)[nH]c5=O)C[C@@H]4OP(N)(=O)OC[C@H]4O[C@@H](n5cnc6c(=O)[nH]c(N)nc65)C[C@@H]4OP(N)(=O)OC[C@H]4O[C@@H](n5cnc6c(=O)[nH]c(N)nc65)C[C@@H]4OP(N)(=O)OC[C@H](COP(N)(=O)OC[C@H]4O[C@@H](n5cc(C)c(=O)[nH]c5=O)C[C@@H]4OP(N)(=O)OC[C@H]4O[C@@H](n5cnc6c(=O)[nH]c(N)nc65)C[C@@H]4OP(N)(=O)OC[C@H]4O[C@@H](n5cnc6c(=O)[nH]c(N)nc65)C[C@@H]4O)O[C@H](CO)n4ccc(=O)[nH]c4=O)O[C@H](CO)n4ccc(=O)[nH]c4=O)[C@H](n4cnc5c(=O)[nH]c(N)nc54)O3)[C@@H](COP(N)(=O)OC[C@@H](COP(N)(=O)O[C@H]3C[C@H](n4cnc5c(=O)[nH]c(N)nc54)O[C@@H]3COP(N)(=O)O[C@H]3C[C@H](n4cnc5c(=O)[nH]c(N)nc54)O[C@@H]3COC(=O)CCCC[C@@H]3SC[C@@H]4NC(=O)N[C@@H]43)O[C@H](CO)n3ccc(=O)[nH]c3=O)O2)c(=O)[nH]c1=O (stereo partly drawn) | – | 51 | 0.5 | 19.5
3 | Cc1cn([C@H]2C[C@H](OP(N)(=O)OC[C@@H]3C[C@@H](OP(N)(=O)OC[C@H]4O[C@@H](n5cnc6c(=O)[nH]c(N)nc65)C[C@@H]4OP(N)(=O)OC[C@H]4O[C@@H](n5cc(C)c(=O)[nH]c5=O)C[C@@H]4OP(N)(=O)OC[C@H]4O[C@@H](n5cnc6c(=O)[nH]c(N)nc65)C[C@@H]4OP(N)(=O)OC[C@H]4O[C@@H](n5cc(C)c(=O)[nH]c5=O)C[C@@H]4OP(N)(=O)OC[C@H]4O[C@@H](n5cnc6c(=O)[nH]c(N)nc65)C[C@@H]4OP(N)(=O)OC[C@H]4O[C@@H](n5cnc6c(=O)[nH]c(N)nc65)C[C@@H]4OP(N)(=O)OC[C@H](COP(N)(=O)OC[C@H]4O[C@@H](n5cc(C)c(=O)[nH]c5=O)C[C@@H]4OP(N)(=O)OC[C@H]4O[C@@H](n5cnc6c(=O)[nH]c(N)nc65)C[C@@H]4OP(N)(=O)OC[C@H]4O[C@@H](n5cnc6c(=O)[nH]c(N)nc65)C[C@@H]4O)O[C@H](CO)n4ccc(=O)[nH]c4=O)[C@H](n4cnc5c(=O)[nH]c(N)nc54)O3)[C@@H](COP(N)(=O)OC[C@@H](COP(N)(=O)O[C@H]3C[C@H](n4cnc5c(=O)[nH]c(N)nc54)O[C@@H]3COP(N)(=O)O[C@H]3C[C@H](n4cnc5c(=O)[nH]c(N)nc54)O[C@@H]3COC(=O)CCCC[C@@H]3SC[C@@H]4NC(=O)N[C@@H]43)O[C@H](CO)n3ccc(=O)[nH]c3=O)O2)c(=O)[nH]c1=O (stereo partly drawn) | – | 47.4 | 0.4 | 19.4

The next lines start with results.

Row | Kd (Prothrombin) [nM] | Tm [3] [°C] | SMILES | Time (Plasma [1]) [s] | Time (Plasma [2]) [s]
4 | 1000 | 44.8 | Cc1cn([C@H]2C[C@H](OP(N)(=O)OC[C@H]3O[C@@H](n4cnc5c(=O)[nH]c(N)nc54)C[C@@H]3OP(N)(=O)OC[C@H]3O[C@@H](n4cnc5c(=O)[nH]c(N)nc54)C[C@@H]3O)[C@@H](COP(N)(=O)OC[C@@H](COP(N)(=O)O[C@H]3C[C@H](n4cnc5c(=O)[nH]c(N)nc54)O[C@@H]3COP(N)(=O)O[C@H]3C[C@H](n4cnc5c(=O)[nH]c(N)nc54)O[C@@H]3COP(N)(=O)O[C@H]3C[C@H](n4cc(C)c(=O)[nH]c4=O)O[C@@H]3COP(N)(=O)O[C@H]3C[C@H](n4cnc5c(=O)[nH]c(N)nc54)O[C@@H]3COP(N)(=O)O[C@H]3C[C@H](n4c(C)cc(=O)[nH]c4=O)O[C@@H]3COP(N)(=O)O[C@H]3C[C@H](n4cnc5c(=O)[nH]c(N)nc54)O[C@@H]3COP(N)(=O)O[C@@H]3C[C@@H](COP(N)(=O)O[C@H]4C[C@H](n5cc(C)c(=O)[nH]c5=O)O[C@@H]4COP(N)(=O)O[C@H]4C[C@H](n5cc(C)c(=O)[nH]c5=O)O[C@@H]4COP(N)(=O)O[C@H]4C[C@H](n5cnc6c(=O)[nH]c(N)nc65)O[C@@H]4COP(N)(=O)O[C@H]4C[C@H](n5cnc6c(=O)[nH]c(N)nc65)O[C@@H]4COC(=O)CCCC[C@@H]4SC[C@@H]5NC(=O)N[C@@H]54)O[C@H]3n3cnc4c(=O)[nH]c(N)nc43)O[C@H](CN3CCNCC3)n3ccc(=O)[nH]c3=O)O2)c(=O)[nH]c1=O (stereo partly drawn) | 3.5 | 22.5
5 | 47.6 | 42.2 | Cc1cn([C@H]2C[C@H](OP(N)(=O)OC[C@@H]3C[C@@H](OP(N)(=O)OC[C@H]4O[C@@H](n5cnc6c(=O)[nH]c(N)nc65)C[C@@H]4OP(N)(=O)OC[C@H]4O[C@@H](n5cc(C)c(=O)[nH]c5=O)C[C@@H]4OP(N)(=O)OC[C@H]4O[C@@H](n5cnc6c(=O)[nH]c(N)nc65)C[C@@H]4OP(N)(=O)OC[C@H]4O[C@@H](n5cc(C)c(=O)[nH]c5=O)C[C@@H]4OP(N)(=O)OC[C@H]4O[C@@H](n5cnc6c(=O)[nH]c(N)nc65)C[C@@H]4OP(N)(=O)OC[C@H]4O[C@@H](n5cnc6c(=O)[nH]c(N)nc65)C[C@@H]4OP(N)(=O)OC[C@H]4O[C@@H](n5cc(C)c(=O)[nH]c5=O)C[C@@H]4OP(N)(=O)OC[C@H]4O[C@@H](n5cc(C)c(=O)[nH]c5=O)C[C@@H]4OP(N)(=O)OC[C@H]4O[C@@H](n5cnc6c(=O)[nH]c(N)nc65)C[C@@H]4OP(N)(=O)OC[C@H]4O[C@@H](n5cnc6c(=O)[nH]c(N)nc65)C[C@@H]4O)[C@H](n4cnc5c(=O)[nH]c(N)nc54)O3)[C@@H](COP(N)(=O)O[C@H]3C[C@H](n4cc(C)c(=O)[nH]c4=O)O[C@@H]3COP(N)(=O)O[C@H]3C[C@H](n4cnc5c(=O)[nH]c(N)nc54)O[C@@H]3COP(N)(=O)O[C@H]3C[C@H](n4cnc5c(=O)[nH]c(N)nc54)O[C@@H]3COC(=O)CCCC[C@@H]3SC[C@@H]4NC(=O)N[C@@H]43)O2)c(=O)[nH]c1=O (stereo partly drawn) [THROMBIN BINDING APTAMER] | 13.6 | 32.6
6 | 37 | – | Cc1cn([C@H]2C[C@H](OP(N)(=O)OC[C@@H]3C[C@@H](OP(N)(=O)OC[C@H]4O[C@@H](n5cnc6c(=O)[nH]c(N)nc65)C[C@@H]4OP(N)(=O)OC[C@H]4O[C@@H](n5ccc(=O)[nH]c5=O)[C@H](O)[C@@H]4OP(N)(=O)OC[C@H]4O[C@@H](n5cnc6c(=O)[nH]c(N)nc65)C[C@@H]4OP(N)(=O)OC[C@H]4O[C@@H](n5cc(C)c(=O)[nH]c5=O)C[C@@H]4OP(N)(=O)OC[C@H]4O[C@@H](n5cnc6c(=O)[nH]c(N)nc65)C[C@@H]4OP(N)(=O)OC[C@H]4O[C@@H](n5cnc6c(=O)[nH]c(N)nc65)C[C@@H]4OP(N)(=O)OC[C@H]4O[C@@H](n5cc(C)c(=O)[nH]c5=O)C[C@@H]4OP(N)(=O)OC[C@H]4O[C@@H](n5cc(C)c(=O)[nH]c5=O)C[C@@H]4OP(N)(=O)OC[C@H]4O[C@@H](n5cnc6c(=O)[nH]c(N)nc65)C[C@@H]4OP(N)(=O)OC[C@H]4O[C@@H](n5cnc6c(=O)[nH]c(N)nc65)C[C@@H]4O)[C@H](n4cnc5c(=O)[nH]c(N)nc54)O3)[C@@H](COP(N)(=O)O[C@H]3C[C@H](n4cc(C)c(=O)[nH]c4=O)O[C@@H]3COP(N)(=O)O[C@H]3C[C@H](n4cnc5c(=O)[nH]c(N)nc54)O[C@@H]3COP(N)(=O)O[C@H]3C[C@H](n4cnc5c(=O)[nH]c(N)nc54)O[C@@H]3CO)O2)c(=O)[nH]c1=O (stereo partly drawn) | – | –
